# GASC1 inh = blocks human GASC-1 (KDM4C) demethylase activity; Q9H3R0; GST-KDM4C 2-372, H3K9me3 peptide, LANCE TR-FRET; inhibition, % at 12.5 µM; 0.15% of 96,000 active; AID 720574;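 active = mean replicate inhibition above about 25%, with at least 55% of replicates also reaching it, limit read from the data, passing the limit was not always enough; inconclusive = only one of those two conditions met; inactive = neither condition met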
# Target sequence (Q9H3R0 2-372 limits assumed): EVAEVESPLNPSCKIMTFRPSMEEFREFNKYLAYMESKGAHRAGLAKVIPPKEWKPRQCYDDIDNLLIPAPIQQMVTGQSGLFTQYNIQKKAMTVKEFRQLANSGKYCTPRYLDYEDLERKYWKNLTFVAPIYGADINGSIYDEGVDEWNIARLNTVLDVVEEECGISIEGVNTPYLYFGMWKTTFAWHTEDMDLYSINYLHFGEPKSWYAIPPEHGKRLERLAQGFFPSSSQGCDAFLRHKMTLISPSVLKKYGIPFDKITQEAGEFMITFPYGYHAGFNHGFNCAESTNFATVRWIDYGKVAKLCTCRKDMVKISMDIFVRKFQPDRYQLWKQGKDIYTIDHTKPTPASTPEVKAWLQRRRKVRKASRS
#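 material = GST-tagged GASC-1 (JMJD2C) catalytic fragment, aa 2-372 | amount = enzyme final amount 10 nM | medium = HEPES buffer, pH 7.5, plus ascorbate | also added = H3K9me3 peptide substrate, Fe(II), 2-oxoglutarate | dosing = single dose | times = 30 min demethylation and 1 h detection at room temperature | detection = LANCE TR-FRET | read-out basis = Fall in 671/618 emission ratio as inhibition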
# T cruzi growth-1 = blocks T. cruzi growth in NIH3T3 culture; T. cruzi beta-gal in NIH3T3, GalScreen luminescence, 90 h; inhibition, % at 8.34 µM; 5.9% of 77,000 active; AID 624255;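 active = mean inhibition above about 93%, with at least 55% of replicates each passing it, limit read from the data, passing the limit was not always enough; inconclusive = only one of those two conditions holds; inactive = neither condition holds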
# IDH1 mut inh = blocks human IDH1 R132H reductase activity; O75874; diaphorase/resazurin fluorescence, 60 min; inhibition, % at 10 µM; 0.18% of 70,000 active; in the data active = inhibition above about 34%; inconclusive = no clear call, values can overlap the other calls; inactive = below about 11%;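 also: 0% = DMSO and 100% = no enzyme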
# Pf Dd2 inh = P. falciparum Dd2 growth inhibition; SYBR Green, 72 h; active compounds read low; activity change, % at 10 µM; 2.3% of 94,000 active; in the data active = activity change below about -80%; inconclusive = no clear call, values can overlap the other calls
# T cruzi growth-2 = blocks T. cruzi growth in NIH3T3 host cells; inhibition, % at 8.35 µM; shares compounds with T cruzi growth-1; 72% of 5,600 active; T. cruzi beta-gal in NIH3T3, GalScreen luminescence, 90 h;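 active = mean replicate inhibition above about 95% and at least 55% of replicates individually reaching it, limit read from the data; inconclusive = only one of the two criteria is met; inactive = neither criterion is met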
# T cruzi growth-3 = Trypanosoma cruzi proliferation inhibition; shares compounds with T cruzi growth-1; T. cruzi beta-gal in NIH3T3, GalScreen luminescence, 90 h; inhibition, % at 2.09 µM; 21% of 5,600 active; AID 651740;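 active = mean inhibition above about 95%, with at least 55% of replicates also reaching it, limit read from the data; inconclusive = meets just one of the two conditions; inactive = meets neither condition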;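 also: plate controls were neutral control median for no effect and positive control median for full effect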
# 3T3 cytotox = cytotoxicity in mouse NIH/3T3 fibroblasts | AID 651742 | cytotoxicity (signal decrease), % at 8.35 µM | 14% of 5,600 active | shares compounds with T cruzi growth-1 | NIH/3T3 viability, CellTiter-Glo ATP luminescence, 90 h;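 active = mean signal decrease across replicates above about 35% based on untreated-well scatter, with enough replicates individually passing, limit read from the data; inconclusive = no rule stated though some were filed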;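 also: 0% = median of neutral control wells and 100% = median of positive control wells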
# NIH3T3 tox 2 = cytotoxicity in mouse NIH/3T3 fibroblasts | NIH/3T3 viability, CellTiter-Glo ATP luminescence, 90 h | shares compounds with T cruzi growth-1 | 56% of 5,600 active | inhibition, % at 24.9 µM | AID 651744;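 active = mean loss of cell viability signal at or above a set limit, and enough replicates individually reaching it; inconclusive = meets only the mean limit or only the replicate share; inactive = meets neither condition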;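 also: 0% = median of neutral control wells and 100% = median of positive control wells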
# Active calls of the source: *; ? = inconclusive; nt = not tested or not shown; ! = not active in a repeat. Rows were chosen to be rich in hits. Some 5.9% of all compounds tested hit in one or more screens of this group.
SMILES,GASC1 inh,T cruzi growth-1,IDH1 mut inh,Pf Dd2 inh,T cruzi growth-2,T cruzi growth-3,3T3 cytotox,NIH3T3 tox 2
CCCC#Cc1ccc2c(c1)O[C@@H](CN(C)C(=O)c1ccncc1)[C@H](C)CN([C@@H](C)CO)S2(=O)=O,1.3,87.2,0.2,23.2,nt,nt,nt,nt
C[C@H](CO)N1C[C@H](C)[C@@H](CN(C)Cc2ccccc2)Oc2cc(/C=C/c3ccccc3)ccc2S1(=O)=O,2.8,70.3,-0.1,-56.3,nt,nt,nt,nt
CCCC#Cc1ccc2c(c1)O[C@H](CN(C)Cc1ccc3c(c1)OCO3)[C@H](C)CN([C@@H](C)CO)S2(=O)=O,nt,128.1*,-0.2,-79.1,?,112.3*,29.3,104.4*
CCOC(=O)c1c(NC(=S)NC(C)C2CCCO2)sc2c1CCCC2 (stereo not given),nt,nt,0.0,nt,nt,nt,nt,nt
COc1cccc(NC(=O)N[C@@H]2C=C[C@H](CC(=O)N3CCCCC3)O[C@@H]2CO)c1,0.6,nt,nt,7.2,nt,nt,nt,nt
Cc1ccc(N(CC(=O)Nc2c(C)n(C)n(-c3ccccc3)c2=O)S(C)(=O)=O)cc1Cl,nt,nt,-0.1,nt,nt,nt,nt,nt
N#C[C@H]1[C@@H](c2ccc(C3=CCCCC3)cc2)[C@H](CO)N1C(=O)NC1CCCC1,2.4,nt,nt,14.5,nt,nt,nt,nt
COc1ccccc1C#Cc1ccc([C@@H]2[C@@H](CO)N3CCCCN(C(=O)C4CCC4)C[C@H]23)cc1,0.5,87.5,nt,-1.1,nt,nt,nt,nt
COc1ccc(N(CC(=O)Nc2ccccc2F)S(C)(=O)=O)cc1Cl,nt,nt,-0.3,nt,nt,nt,nt,nt
C[C@H](NC(=O)C[C@H]1C[C@@H]2c3cc(NC(=O)Nc4ccc(C(F)(F)F)cc4)ccc3O[C@@H]2[C@H](CO)O1)c1ccccc1,-1.4,?,0.0,-25.5,101.9*,11.5,47.7*,70.7*
C/C=C/c1ccc2c(c1)O[C@@H](CN(C)Cc1ccccc1F)[C@@H](C)CN([C@H](C)CO)S2(=O)=O,2.0,118.6*,0.0,-6.2,104.8*,80.0,0.3,105.2*
C[C@@H]1CCCCO[C@@H](CN(C)S(=O)(=O)c2ccc(F)cc2)[C@H](C)CN([C@@H](C)CO)C(=O)c2cc(NC(=O)Nc3ccc(F)cc3)ccc2O1,-1.1,98.4*,nt,-44.5,104.9*,50.7,0.4,-5.3
COc1ccc(NCc2ccc(C(=O)Nc3ccccc3[N+](=O)[O-])cc2)cc1OC,nt,nt,0.0,nt,nt,nt,nt,nt
O=C(Cn1c2ccccc2n2nc(-c3cccs3)nc12)c1ccc(Cl)cc1,nt,nt,-0.5,nt,nt,nt,nt,nt
Cc1cc(C)c(NC(=O)CSc2nc(-c3ccccc3)cc(=O)[nH]2)c([N+](=O)[O-])c1,nt,nt,0.6,nt,nt,nt,nt,nt
C[C@@H]1CN([C@@H](C)CO)S(=O)(=O)c2ccc(C#CC3CC3)cc2O[C@H]1CN(C)C(=O)c1cccc(F)c1,-3.5,nt,-0.5,14.7,nt,nt,nt,nt
CC(C)C#Cc1ccc([C@H]2[C@@H](CO)N(C(=O)C3CCOCC3)[C@H]2C#N)cc1,1.0,98.1*,0.0,-21.4,106.0*,93.5,-8.1,-4.9
COc1ccc(C#Cc2cnc3c(c2)C(=O)N([C@H](C)CO)C[C@@H](C)[C@@H](CN(C)C(=O)Nc2cccc(OC)c2)O3)cc1,-2.7,?,-7.1,-66.0,109.8*,82.5,-19.0,12.9
C[C@H]1CCCCO[C@H](CN(C)C(=O)Nc2ccc(C(F)(F)F)cc2)[C@@H](C)CN([C@@H](C)CO)C(=O)c2cc(NS(C)(=O)=O)ccc2O1,-0.9,96.6*,0.9,-45.2,112.9*,34.7,12.0,51.0*
Cc1ccc(-c2ccc([C@H]3[C@@H](CO)N4CCCCN(S(=O)(=O)c5ccccc5C)C[C@@H]34)cc2)cc1,-0.3,91.7,nt,-28.2,nt,nt,nt,nt
O=S(=O)(c1ccc(F)cc1)N1CCCCN2[C@@H](CO)[C@@H](c3ccc(-c4ccccc4F)cc3)[C@@H]2C1,nt,81.1,nt,-62.7,nt,nt,nt,nt
CC1CCC(O)C2C=CC(C)(O)C(C)(C(=O)CCO)C12 (stereo not given),nt,nt,0.1,nt,nt,nt,nt,nt
Cn1c(-c2cc(Br)cs2)nc(=O)c2cc(Cl)ccc21,nt,nt,0.4,nt,nt,nt,nt,nt
c1ccc(-n2nnnc2CSc2nnnn2-c2ccccc2)cc1,nt,nt,2.2,nt,nt,nt,nt,nt
COc1cccc(NC(=O)CCc2nc(-c3ccccc3Cl)no2)c1,nt,nt,-0.8,nt,nt,nt,nt,nt
SMILES,GASC1 inh,T cruzi growth-1,IDH1 mut inh,Pf Dd2 inh,T cruzi growth-2,T cruzi growth-3,3T3 cytotox,NIH3T3 tox 2
C[C@H]1CCCCO[C@@H](CN(C)C(=O)NC2CCCCC2)[C@@H](C)CN([C@@H](C)CO)C(=O)c2cc(NC(=O)Nc3ccccc3)ccc2O1,-1.8,110.1*,nt,-71.2,110.6*,9.4,-17.8,-3.8
COc1ccc(-c2ccc3c(c2)[C@@H]2[C@@H](CCN2Cc2ccncc2)[C@@H](CO)N3)cc1,1.6,84.5,nt,-78.5,nt,nt,nt,nt
CC(C)c1ccc(OCC(=O)Nc2cc(C(F)(F)F)ccc2N2CCOCC2)cc1,nt,nt,0.0,nt,nt,nt,nt,nt
C[C@@H]1CCCCO[C@@H](CN(C)C(=O)CCC(F)(F)F)[C@@H](C)CN([C@H](C)CO)C(=O)c2cc(NS(=O)(=O)c3ccccc3)ccc2O1,-2.5,-5.4,-2.1,-4.4,nt,nt,nt,nt
C[C@@H]1CN([C@@H](C)CO)C(=O)c2cc(NC(=O)Nc3ccc(F)cc3)ccc2O[C@@H](C)CCCCO[C@@H]1CN(C)Cc1ccc(C(F)(F)F)cc1,0.0,101.4*,nt,-76.4,104.6*,114.0*,21.2,2.9
COC(=O)c1ccc(NC(=O)CN(c2ccc(Br)c(C)c2)S(C)(=O)=O)cc1,nt,nt,-0.2,nt,nt,nt,nt,nt
Cc1cc(I)ccc1NC(=O)CN(c1ccc(Cl)c(Cl)c1)S(C)(=O)=O,nt,nt,-0.1,nt,nt,nt,nt,nt
CC(C)C#Cc1ccc([C@H]2[C@@H](C#N)N(C(=O)C3CCC3)[C@H]2CO)cc1,-4.3,97.8*,nt,-60.5,100.3*,88.3,0.3,36.6*
C/C=C/c1ccc2c(c1)O[C@@H](CN(C)C(=O)Nc1ccccc1)[C@H](C)CN([C@H](C)CO)S2(=O)=O,-0.9,9.2,-0.2,-2.3,nt,nt,nt,nt
